High-throughput results from PubChem BioAssay.
The list is not random: actives were taken first. Their share in the collection is about 9.6%.
PTEN del growth: growth suppressors of cells with PTEN tumor suppressor deletion; HCT116 PTEN-null viability, CellTiter-Glo, 60 h; active compounds read low; viability, % at 10 µM; 1.2% of 140,000 active; AID 827;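 active = viability at or below a set limit, 4 SD under the median of all tested compounds, cut at about 3.7% in these data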;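 also: PTEN knockout HCT116 line with beta catenin targeted HCT116 as companion control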
TNAP inh hi DEA: blocks human TNAP under high phosphate acceptor concentration; purified TNAP, CDP-star luminescence, 1 M DEA; inhibition, % at 20 µM; 0.03% of 200,000 active; AID 1135;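 active = over 50% inhibition of tissue-nonspecific alkaline phosphatase at 20 µM in the single-dose screen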
Target sequence (P05186 whole entry, looked up): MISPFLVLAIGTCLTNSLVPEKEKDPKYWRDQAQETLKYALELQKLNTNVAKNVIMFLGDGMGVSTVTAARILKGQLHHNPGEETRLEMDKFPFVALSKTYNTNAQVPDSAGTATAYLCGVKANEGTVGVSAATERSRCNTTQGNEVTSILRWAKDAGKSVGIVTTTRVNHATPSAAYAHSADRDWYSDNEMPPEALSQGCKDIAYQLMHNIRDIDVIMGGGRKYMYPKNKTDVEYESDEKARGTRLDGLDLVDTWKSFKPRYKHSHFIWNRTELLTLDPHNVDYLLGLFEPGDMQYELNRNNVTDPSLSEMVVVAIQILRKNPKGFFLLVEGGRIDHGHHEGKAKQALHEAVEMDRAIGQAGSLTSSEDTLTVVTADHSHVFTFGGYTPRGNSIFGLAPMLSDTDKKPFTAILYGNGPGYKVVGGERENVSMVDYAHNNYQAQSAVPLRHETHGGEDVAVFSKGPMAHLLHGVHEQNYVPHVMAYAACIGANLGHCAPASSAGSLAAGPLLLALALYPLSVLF
L major viab: Leishmania major promastigote growth inhibition | Leishmania major promastigotes, resazurin fluorescence viability | inhibition, % at 10 µM | 9% of 200,000 active | AID 1063; in the data active = inhibition above about 50%;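 also: promastigotes grown with compound for 44 hours at 28 °C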
TNAP inh noacc: TNAP (human) inhibition, acceptor-free conditions; inhibition, % at 20 µM; 0.26% of 200,000 active; purified TNAP, CDP-star luminescence, 30 min;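 active = tissue-nonspecific alkaline phosphatase inhibition above about 50% at 20 µM in the single-dose screen, limit read from the data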
TNAP act hiacc: increases human TNAP activity under high phosphate acceptor concentration | P05186 | purified TNAP, CDP-star luminescence, 1 M DEA, 30 min; active compounds read high; 0 = EDTA background, 1 = DMSO-only activity | activation factor at 20 µM | 200,000 tested, under 10 active | AID 1136;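 active = activation factor at least 2 at 20 µM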
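Assay system: human TNAP; Input: enzyme diluted 1/800 final; Reagent: CDP-star luminogenic substrate at 100 µM final; Timing: 30 min, room temperature; Signal: luminescence; Evaluation: TNAP activation factor scaled between EDTA and DMSO control wells.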
HCT116 bCat-KO: beta-catenin-lacking colon tumor cell growth suppression | viability, % at 10 µM | 1.5% of 140,000 active | HCT116 beta-catenin knockout viability, CellTiter-Glo, 60 h; active compounds read low | AID 818;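 active = viability at or under a set limit, the compound median less 4 SD, cut at about 6% in these data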
Numbers stand for hits; - = inactive; . = no result shown.

SMILES | PTEN del growth | TNAP inh hi DEA | L major viab | TNAP inh noacc | TNAP act hiacc | HCT116 bCat-KO
Cn1[nH]c(C(F)(F)F)c(C=Nc2ccc(Cl)cc2)c1=O | . | - | - | - | - | .
O=C(COc1ncnc2ccccc12)Nc1cc([N+](=O)[O-])ccc1Cl | . | - | - | - | - | .
COc1ccc(NC(=O)CSc2nc3ccccc3c(=O)n2CCC(=O)N2CCCCC2)cc1 | - | - | 70.0 | - | - | -
CN1CCN(CCCCC(=O)c2ccccc2)CC1 | - | - | - | - | - | -
O=Cc1cc2ccccc2nc1SCc1ccc(Cl)c(Cl)c1 | - | - | 95 | - | - | -
CCN1CCC(CNCc2cn(-c3ccc(OC)cc3)nc2-c2ccccc2Cl)C1 (stereo unspecified) | . | - | 101 | - | - | .
Cc1ccc(S(=O)(=O)N2CCN(C(=S)NCc3ccc4c(c3)OCO4)CC2)cc1 | . | - | - | - | - | .
C=CCNC(=O)/C(C#N)=C/c1c(N(Cc2ccccc2)Cc2ccccc2)nc2ccccn2c1=O | - | - | 76 | - | - | -
CC(C)[C@H](NC(=O)c1ccccc1)C(=O)OCC(=O)c1ccc2c(c1)NC(=O)CO2 | - | - | - | - | - | -
CC(C)[C@H](NC(=O)[C@H](CC(=O)O)NC(=O)[C@H](CCCCN)NC(=O)[C@@H](N)CCCN=C(N)N)C(=O)N[C@@H](Cc1ccc(O)cc1)C(=O)O | - | - | - | - | - | -
CC(C)NC(=O)C1CCN(C2CCN(Cc3nc(C(C)C)cs3)CC2)CC1 | . | - | - | - | - | .
Cc1cc(C)n(-c2nnc(NCc3ccc(Cl)cc3)nn2)n1 | . | - | 90.7 | - | - | .
CCc1cccc(OCCOCCN2CCCC2)c1 | - | - | 96.6 | - | - | -
COc1cc(C(=O)O/N=C2\C=CC(=O)C(C)=C2)cc(OC)c1OC | 1.4 | - | 101 | - | - | 1.5
CN(C)S(=O)(=O)c1ccc(NC(=S)NC(=O)c2cccs2)cc1 | . | - | - | - | - | .
CC(=O)N(C)c1ccc(OCC(O)Cn2c3ccc(Cl)cc3c3cc(Cl)ccc32)cc1 (stereo unspecified) | 1.8 | - | - | - | - | 2.8
Cc1cccc(NC(=O)COn2nnc3ccc(S(C)(=O)=O)cc32)c1 | . | - | - | - | - | .
CC(C)Oc1ccc(Cc2cnc(N)nc2N)cc1 | - | - | 58.0 | - | - | -
CN(C)CCNCCCOc1ccccc1-c1ccccc1 | . | - | 98 | - | - | .
O=C(CCCOc1ccc(Cl)cc1Cl)N/N=C/c1ccccc1O | - | - | - | - | - | 4.6
COc1nc(-c2ccccc2)nc(C)c1CC(=O)O | . | - | - | - | - | .
Cc1ccc2c(c1)-c1c(ssc1=S)C(C)(C)N2C(=O)c1ccco1 | - | - | - | - | - | -
COc1ccc(CNCC(=O)Nc2cccc(S(N)(=O)=O)c2)cc1 | . | - | - | - | - | .
Cc1ccccc1C(=O)N1CCC(C(=O)Nc2ccc3c(c2)OCO3)CC1 | - | - | - | - | - | -
CCN(CC)c1ccc(NC2=C(Cl)C(=O)c3ccccc3C2=O)cc1 | 0.5 | - | - | - | - | 0.8
SMILES | PTEN del growth | TNAP inh hi DEA | L major viab | TNAP inh noacc | TNAP act hiacc | HCT116 bCat-KO
O=C(Nc1cccc(Cl)c1)Nc1nnc(CC2=CCCCC2)s1 | 3.4 | - | - | - | - | -
COc1ccc(C)cc1NC(=O)CNc1ccccc1CN(C)C1CCCCC1 | . | - | - | - | - | .
O=C(CCCOc1ccc(Cl)cc1Cl)N/N=C/c1ccco1 | . | - | - | - | - | .
CC1CC(C)(C)NC(=S)N1CC(=O)NCc1ccccc1Cl (stereo unspecified) | - | - | 77 | - | - | -
CCOc1ccccc1OCCN1CCC(Cc2ccccc2)CC1 | - | - | 99 | - | - | -
CC1CCCN(C(=O)CSc2nc3ncccc3[nH]2)C1 (stereo unspecified) | . | - | - | 53.1 | - | .
CCOC(=O)Cn1nnnc1C(CC)N(Cc1cccs1)Cc1cc2ccc(OC)cc2[nH]c1=O (stereo unspecified) | - | - | 99 | - | - | -
CC(C)Cc1cc(C(=O)N2CCC(N3CCC(C(=O)N4CCOCC4)CC3)CC2)n[nH]1 | . | - | - | 88 | - | .
O=C(CCc1nnc(-c2ccsc2)o1)N1CCc2c(Cl)cccc2C1 | . | - | - | - | - | .
Cc1ccc(S(=O)(=O)NC2CCCCC2)c(C)c1NS(C)(=O)=O | . | - | - | - | - | .
COc1ccccc1NC(=O)c1cc2n(n1)C(C(F)(F)F)CC(c1ccc3c(c1)OCO3)N2 (stereo unspecified) | - | - | 62 | - | - | -
Cc1ccsc1C1NC(=O)c2c(sc3c2CCN(C)C3)N1 (stereo unspecified) | - | - | 88 | - | - | -
CCOC(=O)c1c(-c2ccc(OC)cc2)csc1NC(=O)C1CCCO1 (stereo unspecified) | . | - | 52 | - | - | .
C=CCNCCOc1ccc(C(C)(C)c2ccccc2)cc1 | - | - | 98 | - | - | -
Cc1cccc(NC2=NC(C)(C)N=C(N)N2)c1 | . | - | - | - | - | .
Cn1c(C(=O)NCc2cccnc2)cc2sc(Cl)cc21 | - | - | 81.0 | - | - | -
CC(=O)c1ccc(OCC(=O)c2ccc(-c3ccccc3)cc2)cc1 | - | - | 59.5 | - | - | -
Cc1ccc2nc(NC(=O)COC(=O)CSc3nc(C)cc(C)n3)sc2c1 | - | - | - | - | - | -
Cc1ccc(-n2[nH]c(C)c(C=Nc3ccc(S(=O)(=O)N4CCOCC4)cc3)c2=O)c(C)c1 | - | - | 52 | - | - | -
CC(=O)N(C)C(c1ccc(N(C)C)cc1)c1nnnn1-c1c(C)cccc1C (stereo unspecified) | - | - | - | - | - | -
Clc1ccc(C2=Nn3c(nnc3-c3n[nH]c4c3CCC4)SC2)cc1 | - | - | 58 | - | - | -
CC(C)c1ccc(N=c2c([N+](=O)[O-])nn(-c3ccc4c(c3)OCCO4)n2O)cc1 | - | - | - | - | - | -
COc1ccc([N+](=O)[O-])cc1NC(=O)C(C)Sc1nc(C)c(C)c(C)n1 (stereo unspecified) | - | - | - | - | - | -
Cc1ccc(S(=O)(=O)/N=C2/NC(=O)/C(=C/c3ccc(Br)o3)S2)cc1 | - | - | 51 | - | - | -
Cc1ccccc1OCC(=O)N/N=C/c1ccc(Sc2nc3ccccc3s2)o1 | - | - | - | - | - | -
Cc1cc(C)cc(N(CC(=O)Nc2ccccc2-c2ccccc2)S(=O)(=O)c2ccccc2)c1 | - | - | - | - | - | -
COc1c(C)cc(C(=O)C2CCCN(C(=O)c3cccc(F)c3)C2)cc1C (stereo unspecified) | . | - | - | - | - | .
Cn1cc(CNCC2CCCO2)c(-c2ccc(Oc3ccccc3)cc2)n1 (stereo unspecified) | . | - | - | - | - | .
COc1ccc(/C=C/C(=O)c2ccccc2)c(OC)c1 | . | - | 74 | - | - | .
